Laboratory results from ChEMBL document CHEMBL2016531, “Identification of NAE Inhibitors Exhibiting Potent Activity in Leukemia Cells: Exploring the Structural Determinants of NAE Specificity” (ACS Med Chem Lett, 2011).
Calls of active or inactive are those of the source. The rule behind the calls is not given here.

Columns and labels:
Homo sapiens [1] = species: Homo sapiens; experiment: Inhibition of human recombinant NAE assessed as inhibition of NEDD8-UbcH12 complex formation at 10 nM after 1.5 hrs by Western blot analysis
Summary of the method: (§1)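 Cell-free gel assay. Purified human recombinant E1 incubated with its matching Ub/Ubl and E2 in 50 mM HEPES pH 7.4, 5 mM MgCl2, 1–20 μM ATP. Inhibitor at 0, 0.001, 0.01, 0.1, 1 or 10 μM, 1.5 h at room temperature. Products resolved by SDS-PAGE, immunoblotted and detected by ECL; densitometry used for semiquantitation.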

Homo sapiens [2] = species: Homo sapiens; experiment: Inhibition of human recombinant NAE assessed as inhibition of NEDD8-UbcH12 complex formation at 1 nM after 1.5 hrs by Western blot analysis; summary of the method: as §1
[3] = biological target: SUMO-activating enzyme (Homo sapiens) (UniProt Q9UBE0+Q9UBT2); experiment: Inhibition of human recombinant SAE1/2 assessed as inhibition of SUMO1-UbcH9 complex formation at 0.001 to 10 uM after 1.5 hrs by Western blot analysis; format: protein-complex assay; summary of the method: as §1
Homo sapiens [4] = species: Homo sapiens; experiment: Inhibition of human recombinant UAE assessed as inhibition of UbcH6-Ub complex formation at 0.001 to 10 uM after 1.5 hrs by Western blot analysis; summary of the method: as §1
Homo sapiens [5] = species: Homo sapiens; experiment: Inhibition of human recombinant NAE assessed as inhibition of NEDD8-UbcH12 complex formation at 0.001 to 10 uM after 1.5 hrs by Western blot analysis; summary of the method: as §1
K562 = experiment: Antiproliferative activity against human K562 cells after 72 hrs by CellTiter-Glo assay; format: functional, cell-based; conditions: K562, 72 h
Summary of the method: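 K562 leukemia cells exposed to increasing concentrations for 72 h; growth and viability read by CellTiter-Glo luminescence.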

[6] = biological target: Ubiquitin-like modifier-activating enzyme 5 (Homo sapiens) (UniProt Q9GZZ9); experiment: Inhibition of human recombinant UBA5 assessed as inhibition of […]-UFM1 complex formation at 10 uM after 1.5 hrs by Western blot analysis; summary of the method: as §1
Homo sapiens [7] = species: Homo sapiens; experiment: Inhibition of human recombinant NAE assessed as inhibition of NEDD8-UbcH12 complex formation at <10 nM after 1.5 hrs by Western blot analysis; summary of the method: as §1
Homo sapiens [8] = species: Homo sapiens; experiment: Inhibition of human recombinant NAE assessed as inhibition of NEDD8-UbcH12 complex formation at >10 nM after 1.5 hrs by Western blot analysis; summary of the method: as §1

Sequence of Ubiquitin-like modifier-activating enzyme 5 (Homo sapiens) (Q9GZZ9 whole entry): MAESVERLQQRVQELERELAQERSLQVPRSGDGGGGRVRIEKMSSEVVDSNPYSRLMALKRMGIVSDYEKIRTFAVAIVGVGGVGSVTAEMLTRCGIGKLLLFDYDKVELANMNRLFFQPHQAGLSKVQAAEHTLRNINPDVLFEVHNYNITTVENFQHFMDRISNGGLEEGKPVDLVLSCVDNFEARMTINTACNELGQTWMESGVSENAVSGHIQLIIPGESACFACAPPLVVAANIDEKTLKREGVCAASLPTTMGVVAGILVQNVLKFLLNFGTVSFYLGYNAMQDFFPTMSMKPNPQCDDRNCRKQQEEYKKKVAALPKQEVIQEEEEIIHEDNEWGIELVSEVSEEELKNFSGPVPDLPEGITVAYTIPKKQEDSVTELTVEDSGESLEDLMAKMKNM

SMILES | inhibition (Homo sapiens [1]) | inhibition (Homo sapiens [2]) | inhibition [3] | inhibition (Homo sapiens [4]) | inhibition (Homo sapiens [5]) | EC50 (K562) [nM] | inhibition [6] | inhibition (Homo sapiens [7]) | inhibition (Homo sapiens [8])
CC(C)(C)CC(C)(C)Nc1ncnc2c1ncn2[C@@H]1O[C@H](COS(N)(=O)=O)[C@@H](O)[C@H]1O | inactive |  | Active | Active | Active | > 1000 | inactive |  | 
NS(=O)(=O)OC[C@H]1O[C@@H](n2cnc3c(N4CCOCC4)ncnc32)[C@H](O)[C@@H]1O |  |  |  |  |  |  |  | inactive | 
NS(=O)(=O)OC[C@H]1O[C@@H](n2cnc3c(NCC4COCCOCCOCCOCCO4)ncnc32)[C@H](O)[C@@H]1O (stereo partly drawn) |  |  | Active | Active | Active | > 1000 | inactive |  | 
NS(=O)(=O)OC[C@H]1O[C@@H](n2cnc3c(NCc4ccoc4)ncnc32)[C@H](O)[C@@H]1O | 100% |  |  |  |  |  |  |  | Active
CCCNc1ncnc2c1ncn2[C@@H]1O[C@H](COS(N)(=O)=O)[C@@H](O)[C@H]1O | < 63% | inactive | Active | Active | Active |  | inactive |  | 
NS(=O)(=O)OC[C@H]1O[C@@H](n2cnc3c(NCc4cccs4)ncnc32)[C@H](O)[C@@H]1O | 100% |  | Active | Active | Active | 114 | inactive |  | 
NS(=O)(=O)OC[C@H]1O[C@@H](n2cnc3c(N[C@@H]4C[C@H]5CCC4C5)ncnc32)[C@H](O)[C@@H]1O |  |  | Active | Active | Active |  | inactive |  | 
CCN(c1ncnc2c1ncn2[C@@H]1O[C@H](COS(N)(=O)=O)[C@@H](O)[C@H]1O)C(C)C |  |  |  |  |  |  |  | inactive | Active
NS(=O)(=O)OC[C@@H]1C[C@@H](n2ccc3c(N[C@H]4CCc5ccccc54)ncnc32)C[C@@H]1O [PEVONEDISTAT] |  |  | Active | Active | Active | 108 | inactive |  | 
NS(=O)(=O)OC[C@H]1O[C@@H](n2cnc3c(N4CCC5CCCCC5C4)ncnc32)[C@H](O)[C@@H]1O (stereo partly drawn) |  |  | Active | Active | Active | > 1000 | inactive | inactive | 
CCCCN(CCCC)c1ncnc2c1ncn2[C@@H]1O[C@H](COS(N)(=O)=O)[C@@H](O)[C@H]1O |  |  | Active | Active | Active |  | inactive | inactive | 
CCCCNc1ncnc2c1ncn2[C@@H]1O[C@H](COS(N)(=O)=O)[C@@H](O)[C@H]1O |  | < 58% |  |  |  |  |  |  | Active
CC(C)(C)CCNc1ncnc2c1ncn2[C@@H]1O[C@H](COS(N)(=O)=O)[C@@H](O)[C@H]1O | < 29% |  | Active | Active | Active | 929 | inactive |  | 
Nc1ncnc2c1ncn2[C@@H]1O[C@H](COS(N)(=O)=O)[C@@H](O)[C@H]1O |  | < 16% |  |  |  |  |  |  | 
NS(=O)(=O)OC[C@H]1O[C@@H](n2cnc3c(NC4CCCCCCC4)ncnc32)[C@H](O)[C@@H]1O |  |  |  |  |  | 380 |  |  | 
CCCCN(CC)c1ncnc2c1ncn2[C@@H]1O[C@H](COS(N)(=O)=O)[C@@H](O)[C@H]1O |  |  |  |  |  |  |  | inactive | 
NS(=O)(=O)OC[C@H]1O[C@@H](n2cnc3c(NCC4CCCO4)ncnc32)[C@H](O)[C@@H]1O (stereo partly drawn) |  |  | Active | Active | Active | > 1000 | inactive |  | 
CN(Cc1ccco1)c1ncnc2c1ncn2[C@@H]1O[C@H](COS(N)(=O)=O)[C@@H](O)[C@H]1O |  |  | Active | Active | Active | > 1000 | inactive | inactive | Active
NS(=O)(=O)OC[C@H]1O[C@@H](n2cnc3c(Nc4ccccc4)ncnc32)[C@H](O)[C@@H]1O |  |  | Active | Active | Active |  | inactive |  | 

Results, then the compound that gave them:

inhibition (Homo sapiens [1]) | inhibition (Homo sapiens [2]) | inhibition [3] | inhibition (Homo sapiens [4]) | inhibition (Homo sapiens [5]) | EC50 (K562) [nM] | inhibition [6] | inhibition (Homo sapiens [7]) | inhibition (Homo sapiens [8]) | SMILES
< 76% | inactive |  |  |  |  |  |  |  | CNc1ncnc2c1ncn2[C@@H]1O[C@H](COS(N)(=O)=O)[C@@H](O)[C@H]1O
 |  |  |  |  | > 1000 |  |  |  | COCCNc1ncnc2c1ncn2[C@@H]1O[C@H](COS(N)(=O)=O)[C@@H](O)[C@H]1O
 |  | Active | Active | Active |  | inactive |  |  | CC(C)CC(C)Nc1ncnc2c1ncn2[C@@H]1O[C@H](COS(N)(=O)=O)[C@@H](O)[C@H]1O (stereo partly drawn)
 | < 62% |  |  |  | 181 |  |  |  | CCCCCNc1ncnc2c1ncn2[C@@H]1O[C@H](COS(N)(=O)=O)[C@@H](O)[C@H]1O
 |  |  |  |  |  |  | inactive |  | CN(Cc1ccccc1)c1ncnc2c1ncn2[C@@H]1O[C@H](COS(N)(=O)=O)[C@@H](O)[C@H]1O
 |  | Active | Active | Active | 559 | inactive |  |  | NS(=O)(=O)OC[C@H]1O[C@@H](n2cnc3c(NCCc4cccs4)ncnc32)[C@H](O)[C@@H]1O
 |  | Active | Active | Active |  | inactive |  |  | NS(=O)(=O)OC[C@H]1O[C@@H](n2cnc3c(NCCCn4ccnc4)ncnc32)[C@H](O)[C@@H]1O
 |  | Active | Active | Active | 203 | inactive |  |  | CCCCCC(C)Nc1ncnc2c1ncn2[C@@H]1O[C@H](COS(N)(=O)=O)[C@@H](O)[C@H]1O (stereo partly drawn)
 | inactive | Active | Active | Active | 132 | inactive |  |  | CCCCCCCNc1ncnc2c1ncn2[C@@H]1O[C@H](COS(N)(=O)=O)[C@@H](O)[C@H]1O
 |  | Active | Active | Active |  | inactive | inactive |  | CCN(CC)c1ncnc2c1ncn2[C@@H]1O[C@H](COS(N)(=O)=O)[C@@H](O)[C@H]1O
< 25% |  | Active | Active | Active | > 1000 | inactive |  |  | CCC(C)Nc1ncnc2c1ncn2[C@@H]1O[C@H](COS(N)(=O)=O)[C@@H](O)[C@H]1O (stereo partly drawn)
 |  | Active | Active | Active |  | inactive |  | Active | CC(C)Nc1ncnc2c1ncn2[C@@H]1O[C@H](COS(N)(=O)=O)[C@@H](O)[C@H]1O
 |  |  |  |  |  |  | inactive | Active | CCCCN(C)c1ncnc2c1ncn2[C@@H]1O[C@H](COS(N)(=O)=O)[C@@H](O)[C@H]1O
